Measured values published in ChEMBL document CHEMBL1255487, “Preclinical evaluation of the antifolate QN254, 5-chloro- N'6'-(2,5-dimethoxy-benzyl)-quinazoline-2,4,6-triamine, as an antimalarial drug candidate” (Antimicrob Agents Chemother, 2010).

Key:
[1] = Binding affinity to wild type Plasmodium falciparum DHFR by competitive binding assay
[2] = tested on: Plasmodium falciparum; experiment: Antimalarial activity against pyrimethamine-resistant Plasmodium falciparum clinical isolate harboring S108N, N51I mutation in DHFR assessed as decrease in parasitaemia; assay type: functional, organism-based
Procedure, shortened: (§1)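 P. falciparum grown in RPMI 1640 with 10% (v/v) human serum, 25 mM bicarbonate, 2 mM glutamine, 25 mM HEPES, 5 nM para-aminobenzoic acid and 23 nM folic acid. Parasites exposed to a concentration series. Read-out is [3H]hypoxanthine incorporation into nucleic acid. IC50 taken from non-linear regression of the dose–response curve.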

[3] = tested on: Plasmodium falciparum; experiment: Antimalarial activity against pyrimethamine-resistant Plasmodium falciparum clinical isolate harboring S108N, C59R mutation in DHFR assessed as decrease in parasitaemia; assay type: functional, organism-based; procedure, shortened: as §1
[4] = tested on: Plasmodium falciparum; experiment: Antimalarial activity against pyrimethamine-resistant Plasmodium falciparum clinical isolate harboring S108N, N51I, C59R mutation in DHFR assessed as decrease in parasitaemia; assay type: functional, organism-based; procedure, shortened: as §1
[5] = tested on: Plasmodium falciparum; experiment: Antimalarial activity against pyrimethamine-resistant Plasmodium falciparum V1/S harboring S108N, N51I, C59R, I164L mutation in DHFR assessed as decrease in parasitaemia; assay type: functional, organism-based; settings: V1S
[6] = Binding affinity to recombinant Plasmodium falciparum V1/S DHFR S108N, N51I, C59R, I164L mutant by competitive binding assay; parameters: species or system V1S
[7] = target: T1, Dihydrofolate reductase (Homo sapiens, UniProt P00374); experiment: Binding affinity to human recombinant DHFR expressed in Escherichia coli BL21(DE3) by competitive binding assay
T1 sequence (P00374 whole entry): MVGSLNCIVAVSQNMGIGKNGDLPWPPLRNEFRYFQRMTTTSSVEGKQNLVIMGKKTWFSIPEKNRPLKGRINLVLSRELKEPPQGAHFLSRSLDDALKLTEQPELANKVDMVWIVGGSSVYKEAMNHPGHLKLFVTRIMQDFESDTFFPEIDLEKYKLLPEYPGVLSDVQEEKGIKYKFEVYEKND

[8] = tested on: Plasmodium falciparum; experiment: Selectivity ratio of Ki for recombinant Plasmodium falciparum V1/S DHFR S108N, N51I, C59R, I164L mutant to Ki for wild type Plasmodium falciparum DHFR
[9] = Selectivity ratio of Ki for human recombinant DHFR to Ki for wild type Plasmodium falciparum DHFR
[10] = tested on: Plasmodium berghei; experiment: Antimalarial activity against Plasmodium berghei ANKA infected in NMRI mice (Mus musculus) assessed as reduction in parasitemia at 3 times 30 mg/kg, perorally measured on day 3 postinfection; assay type: functional; parameters: scale not given: the % may be the effect or the level left; settings: route oral
Procedure, shortened: (§2)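 P. berghei ANKA given intravenously to groups of 5 female NMRI mice (20–22 g): 0.2 ml of 1 × 10^8 parasitized erythrocytes/ml from a donor mouse. Oral dosing in 0.5% carboxymethyl cellulose. Parasitemia counted by microscopy. Activity is the control-minus-treated parasitemia difference, expressed as percent of untreated controls.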

[11] = tested on: Plasmodium berghei; experiment: Antimalarial activity against Plasmodium berghei ANKA infected in NMRI mice (Mus musculus) assessed as reduction in parasitemia at 100 mg/kg, perorally administered as single dose measured on day 3 postinfection; assay type: functional; parameters: scale not given: the % may be the effect or the level left; settings: route oral; procedure, shortened: as §2
[12] = tested on: Plasmodium berghei; experiment: Antimalarial activity against Plasmodium berghei ANKA infected in NMRI mice (Mus musculus) assessed as cure rate at 100 mg/kg, perorally administered as single dose measured on […]; assay type: functional; settings: route oral
Procedure, shortened: (§3)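 Female NMRI mice (20–22 g), 5 per group, infected intravenously with 0.2 ml of 1 × 10^8 parasitized erythrocytes/ml from a fresh donor mouse. Compound suspended in 0.5% carboxymethyl cellulose and given orally. Survival followed to day 30 post-infection; an animal was scored cured if it survived to day 30 without parasites.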

[13] = tested on: Plasmodium berghei; experiment: Antimalarial activity against Plasmodium berghei ANKA infected in NMRI mice (Mus musculus) assessed as cure rate at 3 times 30 mg/kg, perorally measured […]; assay type: functional; settings: route oral; procedure, shortened: as §3
[14] = tested on: Mus musculus; experiment: Toxicity in NMRI mice (Mus musculus) infected with Plasmodium berghei ANKA at 3 times 30 mg/kg, perorally measured up to 30 days postinfection; assay type: organism-based; parameters: dose 30 mg/kg, route oral; settings: in vivo, po, 720 h
[15] = tested on: Plasmodium berghei; experiment: Antimalarial activity against Plasmodium berghei ANKA infected in NMRI mice (Mus musculus) assessed as mean survival time at 3 times 30 mg/kg, perorally; assay type: functional; settings: route oral
Procedure, shortened: (§4)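 Infection: 5 female NMRI mice (20–22 g) per group, inoculated intravenously with 0.2 ml of donor blood at 1 × 10^8 parasitized erythrocytes/ml. Oral administration in 0.5% carboxymethyl cellulose. Survival time recorded up to 30 days after infection and averaged per group.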

[16] = tested on: Mus musculus; experiment: Toxicity in NMRI mice (Mus musculus) infected with Plasmodium berghei ANKA at 100 mg/kg, perorally administered as single dose measured up to 30 days postinfection; assay type: organism-based; parameters: dose 100 mg/kg, route oral; settings: in vivo, po, 720 h
[17] = tested on: Plasmodium berghei; experiment: Antimalarial activity against Plasmodium berghei ANKA infected in perorally dosed NMRI mice (Mus musculus) assessed as reduction in parasitemia administered as single dose measured on day 3 postinfection; assay type: functional; settings: for ED50 / ED90: po, 72 h
[18] = tested on: Plasmodium berghei; experiment: Antimalarial activity against Plasmodium berghei ANKA infected in NMRI mice (Mus musculus) assessed as survival rate at 100 mg/kg, perorally administered as single dose; assay type: functional; settings: route oral; procedure, shortened: as §4

| Structure (SMILES) | Ki [1] | Ki [6] | Activity [10] | Activity [11] | Activity [12] | Activity [13] | Activity [14] | Survival [15] | Activity [16] | ED50 [17] | ED90 [17] | Survival [18] | other results |
| --- | --- | --- | --- | --- | --- | --- | --- | --- | --- | --- | --- | --- | --- |
| CCc1nc(N)nc(N)c1-c1ccc(Cl)cc1 [PYRIMETHAMINE] | 0.59 nM | 385 nM | – | – | – | – | – | – | – | – | – | – | IC50 [2]: 371 nM; IC50 [3]: 371 nM; IC50 [4]: 778 nM; IC50 [5]: 3690 nM |
| CC1(C)N=C(N)N=C(N)N1c1ccc(Cl)cc1 [CYCLOGUANIL] | 1.51 nM | 454 nM | – | – | – | – | – | – | – | – | – | – | – |
| CC1(C)N=C(N)N=C(N)N1OCCCOc1cc(Cl)c(Cl)cc1Cl | 0.5 nM | 1.9 nM | – | – | – | – | – | – | – | – | – | – | Ki [7]: 7.7 nM; Ratio Ki [8]: 1.8; Ratio Ki [9]: 15 |
| OC(c1cc(C(F)(F)F)nc2c(C(F)(F)F)cccc12)C1CCCCN1 (stereo unspecified) [MEFLOQUINE] | – | – | 99.8% | 99.6% | 0% | 0% | 0% | 14.3 days | 0% | – | – | – | – |
| CCN(CC)CCCC(C)Nc1ccnc2cc(Cl)ccc12 (stereo unspecified) [CHLOROQUINE] | – | – | 98.8% | 89% | 0% | 0% | 0% | 22.1 days | 0% | 1.9 mg/kg | 4.2 mg/kg | 25.5 days | inhibition [17]: Dose dependent effect |
| C[C@H]1[C@H](OC(=O)CCC(=O)O)O[C@@H]2O[C@@]3(C)CC[C@H]4[C@H](C)CC[C@@H]1[C@@]24OO3 [ARTESUNATE] | – | – | 98.7% | 98% | 0% | 0% | 0% | 12.2 days | 0% | 5.9 mg/kg | 20.5 mg/kg | 7 days | – |
